In the library only some 1.8% were active in any assay of this set; here they are far more common.
LEDGF integ inh: blocks HIV-1 LEDGF/p75-dependent DNA integration; TR-FRET IN-LEDGF/p75 DNA integration, Eu/Cy5; inhibition, % at 3.7 µM; 0.64% of 370,000 active;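 active = inhibition above the screen-wide mean plus 3 SD, cut at about 13% in these data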;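 note: signal is the Cy5 over europium emission ratio at 671 and 618 nm; 0% = plate median of compound wells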
MBD2 inh: blocks human MBD2 binding to methylated DNA; Q9UBB5; TR-FRET, MBD2 binding to methylated oligonucleotide; inhibition, % at 4.4 µM; 0.31% of 370,000 active; AID 686964; in the data active = inhibition above about 13%
Target sequence (Q9UBB5 whole entry, looked up): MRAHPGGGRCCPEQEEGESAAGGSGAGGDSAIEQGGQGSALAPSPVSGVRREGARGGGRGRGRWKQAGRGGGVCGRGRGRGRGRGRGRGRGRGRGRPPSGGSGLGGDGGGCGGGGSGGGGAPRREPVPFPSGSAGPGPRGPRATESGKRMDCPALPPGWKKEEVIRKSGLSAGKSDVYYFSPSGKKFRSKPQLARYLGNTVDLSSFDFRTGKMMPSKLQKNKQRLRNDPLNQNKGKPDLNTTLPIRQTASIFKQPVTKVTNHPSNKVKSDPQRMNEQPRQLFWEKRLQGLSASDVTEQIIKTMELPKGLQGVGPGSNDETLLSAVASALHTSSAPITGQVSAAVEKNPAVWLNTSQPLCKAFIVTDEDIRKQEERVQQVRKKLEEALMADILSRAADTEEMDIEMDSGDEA
core dimer inh: HCV core protein dimerization inhibition. TR-FRET GST/Flag-core106 dimerization, 1536-well. inhibition, % at 5 µM. 0.33% of 300,000 active;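 active = inhibition above the mean of all tested compounds plus 3 SD, set per screening campaign, cut at about 45% in these data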
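System – GST-tagged and Flag-tagged HCV core protein residues 1-106 · Repeats – one well for each compound · Technique – TR-FRET 671 and 617 nm emission · Doses – one concentration, 5 µM, in 0.5% DMSO · Times – 4 h, 22.5 °C incubation · Also added – Eu donor and XL665 acceptor anti-tag antibodies · Measure – percent inhibition of core106 dimerization signal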
TDP2 inh: blocks human TDP2 phosphodiesterase activity. O95551. recombinant TDP2, T5PNP hydrolysis, p-nitrophenol absorbance 415 nm. inhibition, % at 12.8 µM. 0.34% of 370,000 active;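 active = inhibition above the mean of all tested compounds plus 3 SD, set per campaign, cut at about 25% in these data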;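 note: 0% = DMSO with enzyme and 100% = buffer with substrate but no TDP2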
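Assay system: recombinant human TDP2 / Reagent: T5PNP substrate at 5 mM, a TopII-DNA adduct mimic / Measured by: epi absorbance from released p-nitrophenol / Evaluation: % inhibition relative to enzyme-containing and enzyme-free wells / Control set: enzyme-free and DMSO wells / Replicates: each compound tested once, singlicate / Schedule: enzyme reaction with compound for 2 h at 37 °C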
UHRF1 binding: blocks human UHRF1 binding to methylated DNA; Q96T88; UHRF1 binding to methylated oligo, TR-FRET; inhibition, % at 4.4 µM; 0.75% of 370,000 active; in the data active = inhibition above about 21%;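 note: UHRF1 SRA domain binding a hemimethylated CpG hairpin DNA probe; 0% = median of test compound wells and 100% = reference inhibitor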
TDP2 confirm: human TDP2 inhibition, confirmation; shares compounds with TDP2 inh; 22% of 1,100 active; inhibition, % at 12.8 µM; recombinant human TDP2, absorbance read-out; in the data active = inhibition above about 25%;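 note: 0% = vehicle with enzyme and 100% = no enzyme buffer only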
IN multimer act: counter-screen for LEDGF/p75 integration inhibitors: HIV-1 integrase multimerization activators; shares compounds with LEDGF integ inh; TR-FRET HIV-1 integrase multimerization, biochemical; activation, % at 7.7 µM; 17% of 2,000 active; AID 1053131; in the data active = activation above about 8.9%
TRFRET interf: optically interferes with TR-FRET readout in LEDGF counter-screen. TR-FRET optical interference counterscreen, HIV-1 IN multimerization. AID 1053135. 2,000 tested, under 10 active. shares compounds with LEDGF integ inh. inhibition, % at 7.7 µM;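 active = inhibition above the mean over all tested compounds plus 3 SD, which no compound reached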;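 note: 0% = integrase with antibodies and DMSO and 100% = antibodies without integrase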
LEDGF integ conf: LEDGF/p75-dependent HIV-1 integration inhibition, confirmation. TR-FRET LEDGF/p75-dependent HIV-1 integration, biochemical. 36% of 2,000 active. shares compounds with LEDGF integ inh. inhibition, % at 3.7 µM; in the data active = inhibition above about 14%
* marks the source's active call; other numbers are inactive results; · = no result given.

SMILES	LEDGF integ inh	MBD2 inh	core dimer inh	TDP2 inh	UHRF1 binding	TDP2 confirm	IN multimer act	TRFRET interf	LEDGF integ conf
COc1cc2[nH]c(Cl)c([N+](=O)[O-])c2cc1OC	49*	-2	-2	40*	9	3	3	-9	9
Nn1cnnc1N/N=C/c1ccc(F)cc1	65*	5	5	64*	6	-5	-1	2	-6
Cc1ccc(C2C(C#N)=C(N)Oc3n[nH]c(-c4cccs4)c32)s1 (configuration not stated)	6	-4	2	34*	-8	0	·	·	·
Cc1ccc(/C=N/Nc2nc(C)cc(C)n2)cc1	1	-2	-2	15	1	·	·	·	·
CC(C)C1NC2(C(=O)c3ccccc3C2=O)C2C(=O)N(c3ccc(F)cc3)C(=O)C12 (configuration not stated)	39*	-3	3	40*	0	2	2	-6	-1
Nc1cc2ccccc2cc1NS(=O)(=O)N1CCCCC1	2	3	·	-6	0	·	·	·	·
Nn1cnnc1N/N=C/c1ccc(Cl)c([N+](=O)[O-])c1	44*	3	5	75*	10	37*	1	-3	7
CCOC(=O)c1cc2c(=Cc3ccc(N(C)C)cc3)c3ccccc3n2[n+]1C	21*	2	·	52*	30*	56*	20*	-73	54*
COc1ccc(/C=N/Nc2nnc(C)n2N)cc1OC(C)=O	32*	-5	-7	42*	8	9	1	-3	3
Cn1c(CNc2ccc(O)cc2)nc2ccccc21	16*	-6	-19	35*	7	1	5	-20	-2
COC(=O)[C@]12C[C@H](CC(=O)NCCCCc3ccccc3)C(=O)N(Cc3ccccc3)C1=C[C@H](C(C)C)O[C@@H]2C1CC1	6	-2	·	-17	2	·	·	·	·
CC(C)CC(=O)Nc1nnc(SCC(=O)NC2CCCC2)s1	-2	-3	·	8	2	·	·	·	·
Cc1ccc(S(=O)(=O)N2CC3(COC(C)(C)OC3)C[C@H]2CON2C(C)(C)CCCC2(C)C)cc1	-1	1	·	-5	3	·	·	·	·
Oc1ccc(Nc2ccccc2F)c2cccnc12	34*	-16	·	36*	-3	-16	2	-8	1
CC1CC(C)CN(C(=O)COC(=O)c2cccc(S(=O)(=O)N(C)c3ccccc3)c2)C1 (configuration not stated)	1	5	·	1	0	·	·	·	·
O=C1C=C(O)c2[nH]c(=O)ccc2C1=O	26*	-10	·	41*	10	42*	30*	-106	51*
COCCn1c(N)c(S(=O)(=O)c2cccs2)c2nc3ccccc3nc21	14*	-5	-26	57*	12	-6	0	-2	-4
Cc1cc(C(=O)CN2C(=O)C(=O)N(C3CCCC3)C2=O)c(C)n1CCc1ccccc1	-4	3	·	7	0	·	·	·	·
C#CCCN([C@H](C(=O)OC)C(C)C)S(=O)(=O)c1ccccc1Br	-2	3	·	0	-2	·	·	·	·
CCOC(=O)C(=O)NCc1ccc(/C=C2/N=C(C)C(C(=O)OCC)=C2O)o1	9	-3	-4	-1	-5	·	·	·	·
Cn1c(=O)c(C(=O)COC(=O)c2cc(C3CC3)nc3ccccc23)c(N)n(Cc2ccccc2)c1=O	2	-3	-4	1	-1	·	·	·	·
S=c1[nH]nc(-c2cccnc2)n1C1CCCCC1	0	-2	-3	4	2	·	·	·	·
Nn1cnnc1N/N=C/c1cccc(Cl)c1Cl	56*	2	·	75*	7	-3	1	-3	-2
O=C1C=C(Nc2ccccc2O)c2ccccc2C1=O	28*	-29	-32	61*	-8	54*	19*	-66	37*

From PubChem BioAssay
